Test results: ChEMBL document CHEMBL2417369, “Synthesis and evaluation of heteroaryl substituted diazaspirocycles as scaffolds to probe the ATP-binding site of protein kinases” (Bioorg Med Chem, 2013)

Key:
[1] = biological target: Ribosomal protein S6 kinase alpha-4 (Homo sapiens) (UniProt O75676); assay: Inhibition of MSK2 (unknown origin) at 30 uM by microfluidic mobility shift assay relative to control
Summary of the method: (§1)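 Single-point screen at 30 µM test compound across a 24-kinase panel in a microfluidic assay format. ATP was set near each enzyme's Km,[ATP]. […] The pan-AGC inhibitor H-89 served as an internal control on every assay plate.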

[2] = biological target: Rho-associated protein kinase 2 (Homo sapiens) (UniProt O75116); assay: Inhibition of ROCK2 (unknown origin) at 30 uM by microfluidic mobility shift assay relative to control
Summary of the method: (§2)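 Single-point screen against a 24-kinase panel in a commercial microfluidic assay format. Compounds were tested at 30 µM, with ATP at approximately the Km,[ATP] of each enzyme. H-89 was included on each assay plate as an internal control.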

Homo sapiens [3] = species: Homo sapiens; assay: Inhibition of CAMK2 (unknown origin) at 30 uM by microfluidic mobility shift assay relative to control; summary of the method: as §1
[4] = biological target: Mitogen-activated protein kinase 1 (Homo sapiens, UniProt P28482); assay: Inhibition of MAPK2 (unknown origin) at 30 uM by microfluidic mobility shift assay relative to control; summary of the method: as §1
Homo sapiens [5] = species: Homo sapiens; assay: Inhibition of PKGbeta (unknown origin) at 30 uM by microfluidic mobility shift assay relative to control; summary of the method: as §2
[6] = biological target: T1, Inhibitor of nuclear factor kappa-B kinase subunit beta (Homo sapiens) (UniProt O14920); assay: Inhibition of IKKbeta (unknown origin) at 30 uM by microfluidic mobility shift assay relative to control; summary of the method: as §1
T1 sequence (whole entry): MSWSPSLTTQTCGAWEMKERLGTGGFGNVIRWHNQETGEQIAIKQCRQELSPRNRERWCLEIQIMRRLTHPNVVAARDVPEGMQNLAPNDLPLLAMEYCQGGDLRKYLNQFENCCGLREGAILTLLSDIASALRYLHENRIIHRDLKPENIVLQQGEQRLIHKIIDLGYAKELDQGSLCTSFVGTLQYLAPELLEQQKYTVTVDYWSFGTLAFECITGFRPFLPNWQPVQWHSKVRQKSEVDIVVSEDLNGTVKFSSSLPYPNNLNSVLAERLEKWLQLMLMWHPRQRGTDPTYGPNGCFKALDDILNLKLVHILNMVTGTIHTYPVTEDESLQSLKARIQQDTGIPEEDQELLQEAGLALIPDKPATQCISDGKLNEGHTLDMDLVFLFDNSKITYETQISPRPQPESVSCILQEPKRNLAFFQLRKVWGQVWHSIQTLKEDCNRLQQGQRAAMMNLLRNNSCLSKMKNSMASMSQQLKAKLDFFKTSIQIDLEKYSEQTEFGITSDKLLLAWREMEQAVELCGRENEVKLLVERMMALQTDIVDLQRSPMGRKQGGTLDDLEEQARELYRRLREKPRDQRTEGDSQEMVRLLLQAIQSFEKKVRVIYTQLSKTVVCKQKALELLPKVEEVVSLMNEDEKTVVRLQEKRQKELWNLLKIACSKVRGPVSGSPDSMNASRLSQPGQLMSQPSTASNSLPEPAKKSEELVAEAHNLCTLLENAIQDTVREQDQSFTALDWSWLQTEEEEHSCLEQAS

[7] = biological target: Fibroblast growth factor receptor 2 (Homo sapiens) (UniProt P21802); assay: Inhibition of FGFR2 (unknown origin) at 30 uM by microfluidic mobility shift assay relative to control; summary of the method: as §1
[8] = biological target: Ribosomal protein S6 kinase alpha-2 (Homo sapiens) (UniProt Q15349); assay: Inhibition of RSK3 (unknown origin) at 30 uM by microfluidic mobility shift assay relative to control; summary of the method: as §2
[9] = biological target: T2, Mitogen-activated protein kinase 13 (Homo sapiens) (UniProt O15264); assay: Inhibition of p38delta (unknown origin) at 30 uM by microfluidic mobility shift assay relative to control; summary of the method: as §2
T2 sequence (whole entry): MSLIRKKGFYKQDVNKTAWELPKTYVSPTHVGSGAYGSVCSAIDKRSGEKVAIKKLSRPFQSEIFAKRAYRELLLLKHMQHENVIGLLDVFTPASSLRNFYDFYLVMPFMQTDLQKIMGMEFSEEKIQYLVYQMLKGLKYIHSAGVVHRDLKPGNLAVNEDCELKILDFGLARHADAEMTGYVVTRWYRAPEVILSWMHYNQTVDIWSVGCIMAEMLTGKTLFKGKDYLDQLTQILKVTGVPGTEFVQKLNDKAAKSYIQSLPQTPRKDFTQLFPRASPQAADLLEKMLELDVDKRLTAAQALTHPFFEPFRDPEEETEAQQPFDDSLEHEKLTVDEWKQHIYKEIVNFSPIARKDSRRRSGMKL

[10] = biological target: Serine/threonine-protein kinase PAK 2 (Homo sapiens) (UniProt Q13177); assay: Inhibition of PAK2 (unknown origin) at 30 uM by microfluidic mobility shift assay relative to control; summary of the method: as §1
[11] = biological target: Tyrosine-protein kinase HCK (Homo sapiens) (UniProt P08631); assay: Inhibition of HCK (unknown origin) at 30 uM by microfluidic mobility shift assay relative to control; summary of the method: as §1
[12] = biological target: T3, Calcium/calmodulin-dependent protein kinase type IV (Homo sapiens) (UniProt Q16566); assay: Inhibition of CAMK4 (unknown origin) at 30 uM by microfluidic mobility shift assay relative to control; summary of the method: as §1
T3 sequence (whole entry): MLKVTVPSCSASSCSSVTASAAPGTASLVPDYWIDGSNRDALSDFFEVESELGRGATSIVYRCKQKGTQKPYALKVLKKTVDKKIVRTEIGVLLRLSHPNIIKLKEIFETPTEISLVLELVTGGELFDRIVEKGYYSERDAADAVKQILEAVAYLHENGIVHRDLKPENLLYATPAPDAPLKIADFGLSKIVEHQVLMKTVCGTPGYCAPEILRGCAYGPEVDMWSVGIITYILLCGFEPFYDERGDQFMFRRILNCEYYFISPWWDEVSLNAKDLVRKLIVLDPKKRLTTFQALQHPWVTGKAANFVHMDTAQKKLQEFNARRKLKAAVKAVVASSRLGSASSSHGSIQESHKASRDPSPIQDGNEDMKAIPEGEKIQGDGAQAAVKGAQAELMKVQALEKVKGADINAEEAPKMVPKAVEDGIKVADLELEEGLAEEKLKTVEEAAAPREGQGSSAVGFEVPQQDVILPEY

[13] = biological target: Calcium/calmodulin-dependent protein kinase type II subunit gamma (Homo sapiens) (UniProt Q13555); assay: Inhibition of CAMK2gamma (unknown origin) at 30 uM by microfluidic mobility shift assay relative to control

Rho-associated protein kinase 2 (Homo sapiens), sequence (O75116 whole entry, looked up): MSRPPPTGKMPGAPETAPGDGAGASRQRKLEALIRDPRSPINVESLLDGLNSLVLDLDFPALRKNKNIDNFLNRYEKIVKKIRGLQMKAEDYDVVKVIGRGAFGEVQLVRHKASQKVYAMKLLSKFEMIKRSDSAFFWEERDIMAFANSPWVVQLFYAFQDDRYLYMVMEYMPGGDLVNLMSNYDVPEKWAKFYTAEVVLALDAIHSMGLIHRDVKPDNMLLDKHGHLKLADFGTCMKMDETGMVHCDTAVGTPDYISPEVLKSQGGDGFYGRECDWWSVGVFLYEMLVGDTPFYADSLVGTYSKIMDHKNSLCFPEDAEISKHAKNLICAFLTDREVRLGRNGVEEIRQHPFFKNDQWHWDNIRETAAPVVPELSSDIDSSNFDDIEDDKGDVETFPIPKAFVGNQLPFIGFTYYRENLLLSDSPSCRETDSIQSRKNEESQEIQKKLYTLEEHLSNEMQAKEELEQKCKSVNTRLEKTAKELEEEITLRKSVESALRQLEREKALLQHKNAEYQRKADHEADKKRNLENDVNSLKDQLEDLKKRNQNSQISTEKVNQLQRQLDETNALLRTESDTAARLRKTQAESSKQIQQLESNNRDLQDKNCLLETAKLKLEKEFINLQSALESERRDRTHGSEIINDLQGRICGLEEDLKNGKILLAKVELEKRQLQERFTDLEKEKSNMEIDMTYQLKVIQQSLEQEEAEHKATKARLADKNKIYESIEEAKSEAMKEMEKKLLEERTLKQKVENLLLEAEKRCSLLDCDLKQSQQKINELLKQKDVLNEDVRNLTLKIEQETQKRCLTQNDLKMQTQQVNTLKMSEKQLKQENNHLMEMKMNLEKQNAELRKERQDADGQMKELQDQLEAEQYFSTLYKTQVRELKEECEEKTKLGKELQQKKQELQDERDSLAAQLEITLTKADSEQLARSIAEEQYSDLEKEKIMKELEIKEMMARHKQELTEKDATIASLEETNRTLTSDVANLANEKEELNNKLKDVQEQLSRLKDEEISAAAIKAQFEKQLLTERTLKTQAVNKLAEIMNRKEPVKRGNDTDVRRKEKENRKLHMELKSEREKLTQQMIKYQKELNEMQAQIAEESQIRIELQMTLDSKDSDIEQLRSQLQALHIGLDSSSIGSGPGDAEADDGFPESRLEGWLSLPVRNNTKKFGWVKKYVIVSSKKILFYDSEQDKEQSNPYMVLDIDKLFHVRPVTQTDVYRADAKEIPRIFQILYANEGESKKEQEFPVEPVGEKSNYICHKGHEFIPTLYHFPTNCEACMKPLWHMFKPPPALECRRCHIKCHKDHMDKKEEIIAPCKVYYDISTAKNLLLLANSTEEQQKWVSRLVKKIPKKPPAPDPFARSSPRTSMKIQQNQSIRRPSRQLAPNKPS
Ribosomal protein S6 kinase alpha-2 (Homo sapiens), sequence (Q15349 whole entry): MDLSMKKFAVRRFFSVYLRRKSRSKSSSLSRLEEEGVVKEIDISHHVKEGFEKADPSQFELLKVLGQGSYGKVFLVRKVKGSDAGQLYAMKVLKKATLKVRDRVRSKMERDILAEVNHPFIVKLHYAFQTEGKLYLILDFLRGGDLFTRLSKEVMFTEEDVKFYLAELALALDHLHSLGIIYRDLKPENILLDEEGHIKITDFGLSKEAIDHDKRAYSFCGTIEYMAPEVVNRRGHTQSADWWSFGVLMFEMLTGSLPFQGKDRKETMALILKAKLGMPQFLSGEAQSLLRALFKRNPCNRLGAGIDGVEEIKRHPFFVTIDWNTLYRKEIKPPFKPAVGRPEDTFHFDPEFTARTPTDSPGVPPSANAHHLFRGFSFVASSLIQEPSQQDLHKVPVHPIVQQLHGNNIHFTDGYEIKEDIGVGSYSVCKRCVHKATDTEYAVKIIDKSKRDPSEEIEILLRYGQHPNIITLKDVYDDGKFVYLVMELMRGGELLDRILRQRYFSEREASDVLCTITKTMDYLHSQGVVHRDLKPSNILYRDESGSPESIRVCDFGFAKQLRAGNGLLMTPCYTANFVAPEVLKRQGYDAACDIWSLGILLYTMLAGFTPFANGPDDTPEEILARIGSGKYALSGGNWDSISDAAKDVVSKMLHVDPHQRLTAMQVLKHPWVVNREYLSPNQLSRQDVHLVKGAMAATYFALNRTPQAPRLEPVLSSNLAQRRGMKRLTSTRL
Ribosomal protein S6 kinase alpha-4 (Homo sapiens), sequence (O75676 whole entry, looked up): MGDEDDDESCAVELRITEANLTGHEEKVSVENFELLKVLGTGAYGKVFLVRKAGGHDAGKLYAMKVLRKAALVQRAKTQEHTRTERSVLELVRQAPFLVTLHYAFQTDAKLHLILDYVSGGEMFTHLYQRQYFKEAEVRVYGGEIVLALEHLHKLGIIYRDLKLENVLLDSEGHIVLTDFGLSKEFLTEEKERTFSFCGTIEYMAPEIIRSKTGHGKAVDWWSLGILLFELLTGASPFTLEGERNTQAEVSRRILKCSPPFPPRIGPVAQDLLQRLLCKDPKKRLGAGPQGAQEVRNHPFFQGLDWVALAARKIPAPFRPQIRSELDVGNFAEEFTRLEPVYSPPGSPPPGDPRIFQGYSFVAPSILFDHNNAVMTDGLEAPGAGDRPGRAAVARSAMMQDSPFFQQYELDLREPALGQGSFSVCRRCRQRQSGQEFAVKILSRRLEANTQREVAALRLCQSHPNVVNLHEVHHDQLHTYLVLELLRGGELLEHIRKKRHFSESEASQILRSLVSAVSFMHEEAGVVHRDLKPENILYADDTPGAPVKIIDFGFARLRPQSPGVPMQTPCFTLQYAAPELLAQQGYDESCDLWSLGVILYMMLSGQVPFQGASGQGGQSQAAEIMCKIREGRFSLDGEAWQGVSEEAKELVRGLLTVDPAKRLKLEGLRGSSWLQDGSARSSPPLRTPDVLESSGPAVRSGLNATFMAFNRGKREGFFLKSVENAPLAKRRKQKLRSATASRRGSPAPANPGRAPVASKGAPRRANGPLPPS
Mitogen-activated protein kinase 1, sequence (P28482 whole entry): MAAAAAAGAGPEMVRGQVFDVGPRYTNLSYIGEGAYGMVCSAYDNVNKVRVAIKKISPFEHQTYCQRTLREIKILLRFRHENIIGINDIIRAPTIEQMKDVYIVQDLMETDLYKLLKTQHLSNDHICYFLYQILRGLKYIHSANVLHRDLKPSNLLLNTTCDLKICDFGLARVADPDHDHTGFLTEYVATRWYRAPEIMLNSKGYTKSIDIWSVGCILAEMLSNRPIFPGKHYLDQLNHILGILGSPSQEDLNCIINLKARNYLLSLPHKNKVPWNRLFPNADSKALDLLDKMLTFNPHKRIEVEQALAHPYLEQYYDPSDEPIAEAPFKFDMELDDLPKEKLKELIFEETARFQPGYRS
Tyrosine-protein kinase HCK (Homo sapiens), sequence (P08631 2-526 limits assumed): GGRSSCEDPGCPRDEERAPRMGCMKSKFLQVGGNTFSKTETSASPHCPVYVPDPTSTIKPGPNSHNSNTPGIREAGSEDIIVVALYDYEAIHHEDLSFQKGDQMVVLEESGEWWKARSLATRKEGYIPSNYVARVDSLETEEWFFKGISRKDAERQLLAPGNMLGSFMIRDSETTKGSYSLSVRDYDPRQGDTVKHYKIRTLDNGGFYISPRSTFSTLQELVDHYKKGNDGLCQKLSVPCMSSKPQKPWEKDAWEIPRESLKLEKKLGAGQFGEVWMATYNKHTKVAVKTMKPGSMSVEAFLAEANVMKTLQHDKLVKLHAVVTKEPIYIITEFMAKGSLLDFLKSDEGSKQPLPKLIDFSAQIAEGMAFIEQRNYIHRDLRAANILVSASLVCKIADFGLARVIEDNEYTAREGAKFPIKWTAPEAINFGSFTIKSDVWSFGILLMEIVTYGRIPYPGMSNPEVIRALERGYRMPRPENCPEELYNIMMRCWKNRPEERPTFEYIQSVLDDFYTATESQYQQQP
Fibroblast growth factor receptor 2 (Homo sapiens), sequence (P21802 22-821 limits assumed): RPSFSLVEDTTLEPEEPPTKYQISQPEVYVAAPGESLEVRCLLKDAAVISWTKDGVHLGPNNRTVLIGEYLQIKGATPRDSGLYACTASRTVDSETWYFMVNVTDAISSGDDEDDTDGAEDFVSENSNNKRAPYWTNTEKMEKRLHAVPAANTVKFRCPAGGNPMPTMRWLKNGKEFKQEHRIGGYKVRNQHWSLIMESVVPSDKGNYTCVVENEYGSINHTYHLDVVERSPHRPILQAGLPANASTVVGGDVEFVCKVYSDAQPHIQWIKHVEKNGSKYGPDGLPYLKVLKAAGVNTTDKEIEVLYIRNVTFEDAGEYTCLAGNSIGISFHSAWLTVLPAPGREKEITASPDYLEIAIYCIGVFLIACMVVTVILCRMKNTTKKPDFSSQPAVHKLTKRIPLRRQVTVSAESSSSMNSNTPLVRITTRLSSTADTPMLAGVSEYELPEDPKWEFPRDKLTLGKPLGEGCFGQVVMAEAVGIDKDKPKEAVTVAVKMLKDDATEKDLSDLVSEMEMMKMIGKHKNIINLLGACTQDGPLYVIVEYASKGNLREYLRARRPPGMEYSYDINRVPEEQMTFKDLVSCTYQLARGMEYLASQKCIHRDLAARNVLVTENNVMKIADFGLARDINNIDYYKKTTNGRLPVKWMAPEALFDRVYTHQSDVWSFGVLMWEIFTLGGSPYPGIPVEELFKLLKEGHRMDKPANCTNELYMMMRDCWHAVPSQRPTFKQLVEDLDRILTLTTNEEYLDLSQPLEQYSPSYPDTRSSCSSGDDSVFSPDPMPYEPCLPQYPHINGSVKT

| inhibition [1] [%] | inhibition [2] [%] | inhibition (Homo sapiens [3]) [%] | inhibition [4] [%] | inhibition (Homo sapiens [5]) [%] | inhibition [6] [%] | inhibition [7] [%] | inhibition [8] [%] | inhibition [9] [%] | inhibition [10] [%] | inhibition [11] [%] | inhibition [12] [%] | inhibition [13] [%] | Structure (SMILES) |
| --- | --- | --- | --- | --- | --- | --- | --- | --- | --- | --- | --- | --- | --- |
| 94 | 99 | 13 | 9 | 99 | 100 | 15 | 81 | 7 | 20 | 41 | 18 | 18 | c1ccc(C2CCNC3(CCN(c4ncnc5[nH]cnc45)CC3)C2)cc1 (racemic) |
| 52 | 78 | 9 | 15 | 86 | 83 | 20 | 57 | 4 | 13 | 15 | 18 | 17 | c1ccc(CC2CCC3(CCN(c4ncnc5[nH]cnc45)CC3)NC2)cc1 (racemic) |
| 100 | 98 | 17 | 6 | 98 | 95 | 18 | 91 | 23 | 19 | 22 | 14 | 17 | c1ccc(CC2CCNC3(CCN(c4ncnc5[nH]cnc45)CC3)C2)cc1 (racemic) |
